Source: ChEMBL document CHEMBL1131446, “New 1,4-dihydropyridines conjugated to furoxanyl moieties, endowed with both nitric oxide-like and calcium channel antagonist vasodilator activities” (J Med Chem, 1998)
pEC50, pIC50, pKi: −log10 of the molar value.

How the values were obtained:
[1] = target: T1, Voltage-dependent L-type calcium channel subunit alpha-1D (Rattus norvegicus, UniProt P27732); experiment: Binding affinity for L-type [Ca2+] channels was measured through displacement of [3H]nitrendipine on rat cortex homogenates.; format: tissue-based
Rattus norvegicus [2] = organism: Rattus norvegicus; experiment: Vasodilator activity was measured on rat aorta in the presence of methylene blue (MB).
[3] = target: T1, Voltage-dependent L-type calcium channel subunit alpha-1D; experiment: Inhibitory concentration for L-type [Ca2+] channels was measured through displacement of [3H]nitrendipine on rat cortex homogenates.; format: tissue-based
Rattus norvegicus [4] = organism: Rattus norvegicus; experiment: […]; format: functional
Procedure, shortened: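 Nitrite formation measured as an index of NO release. Compound incubated in pH 7.4 buffer with a 50-fold molar excess of L-cysteine at 37 °C. After 1 h, nitrite was detected by the Griess reaction. Values are expressed as % NO₂⁻ (mol/mol).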

Rattus norvegicus [5] = organism: Rattus norvegicus; experiment: Vasodilator activity was measured on rat aorta.

T1 sequence (P27732 whole entry): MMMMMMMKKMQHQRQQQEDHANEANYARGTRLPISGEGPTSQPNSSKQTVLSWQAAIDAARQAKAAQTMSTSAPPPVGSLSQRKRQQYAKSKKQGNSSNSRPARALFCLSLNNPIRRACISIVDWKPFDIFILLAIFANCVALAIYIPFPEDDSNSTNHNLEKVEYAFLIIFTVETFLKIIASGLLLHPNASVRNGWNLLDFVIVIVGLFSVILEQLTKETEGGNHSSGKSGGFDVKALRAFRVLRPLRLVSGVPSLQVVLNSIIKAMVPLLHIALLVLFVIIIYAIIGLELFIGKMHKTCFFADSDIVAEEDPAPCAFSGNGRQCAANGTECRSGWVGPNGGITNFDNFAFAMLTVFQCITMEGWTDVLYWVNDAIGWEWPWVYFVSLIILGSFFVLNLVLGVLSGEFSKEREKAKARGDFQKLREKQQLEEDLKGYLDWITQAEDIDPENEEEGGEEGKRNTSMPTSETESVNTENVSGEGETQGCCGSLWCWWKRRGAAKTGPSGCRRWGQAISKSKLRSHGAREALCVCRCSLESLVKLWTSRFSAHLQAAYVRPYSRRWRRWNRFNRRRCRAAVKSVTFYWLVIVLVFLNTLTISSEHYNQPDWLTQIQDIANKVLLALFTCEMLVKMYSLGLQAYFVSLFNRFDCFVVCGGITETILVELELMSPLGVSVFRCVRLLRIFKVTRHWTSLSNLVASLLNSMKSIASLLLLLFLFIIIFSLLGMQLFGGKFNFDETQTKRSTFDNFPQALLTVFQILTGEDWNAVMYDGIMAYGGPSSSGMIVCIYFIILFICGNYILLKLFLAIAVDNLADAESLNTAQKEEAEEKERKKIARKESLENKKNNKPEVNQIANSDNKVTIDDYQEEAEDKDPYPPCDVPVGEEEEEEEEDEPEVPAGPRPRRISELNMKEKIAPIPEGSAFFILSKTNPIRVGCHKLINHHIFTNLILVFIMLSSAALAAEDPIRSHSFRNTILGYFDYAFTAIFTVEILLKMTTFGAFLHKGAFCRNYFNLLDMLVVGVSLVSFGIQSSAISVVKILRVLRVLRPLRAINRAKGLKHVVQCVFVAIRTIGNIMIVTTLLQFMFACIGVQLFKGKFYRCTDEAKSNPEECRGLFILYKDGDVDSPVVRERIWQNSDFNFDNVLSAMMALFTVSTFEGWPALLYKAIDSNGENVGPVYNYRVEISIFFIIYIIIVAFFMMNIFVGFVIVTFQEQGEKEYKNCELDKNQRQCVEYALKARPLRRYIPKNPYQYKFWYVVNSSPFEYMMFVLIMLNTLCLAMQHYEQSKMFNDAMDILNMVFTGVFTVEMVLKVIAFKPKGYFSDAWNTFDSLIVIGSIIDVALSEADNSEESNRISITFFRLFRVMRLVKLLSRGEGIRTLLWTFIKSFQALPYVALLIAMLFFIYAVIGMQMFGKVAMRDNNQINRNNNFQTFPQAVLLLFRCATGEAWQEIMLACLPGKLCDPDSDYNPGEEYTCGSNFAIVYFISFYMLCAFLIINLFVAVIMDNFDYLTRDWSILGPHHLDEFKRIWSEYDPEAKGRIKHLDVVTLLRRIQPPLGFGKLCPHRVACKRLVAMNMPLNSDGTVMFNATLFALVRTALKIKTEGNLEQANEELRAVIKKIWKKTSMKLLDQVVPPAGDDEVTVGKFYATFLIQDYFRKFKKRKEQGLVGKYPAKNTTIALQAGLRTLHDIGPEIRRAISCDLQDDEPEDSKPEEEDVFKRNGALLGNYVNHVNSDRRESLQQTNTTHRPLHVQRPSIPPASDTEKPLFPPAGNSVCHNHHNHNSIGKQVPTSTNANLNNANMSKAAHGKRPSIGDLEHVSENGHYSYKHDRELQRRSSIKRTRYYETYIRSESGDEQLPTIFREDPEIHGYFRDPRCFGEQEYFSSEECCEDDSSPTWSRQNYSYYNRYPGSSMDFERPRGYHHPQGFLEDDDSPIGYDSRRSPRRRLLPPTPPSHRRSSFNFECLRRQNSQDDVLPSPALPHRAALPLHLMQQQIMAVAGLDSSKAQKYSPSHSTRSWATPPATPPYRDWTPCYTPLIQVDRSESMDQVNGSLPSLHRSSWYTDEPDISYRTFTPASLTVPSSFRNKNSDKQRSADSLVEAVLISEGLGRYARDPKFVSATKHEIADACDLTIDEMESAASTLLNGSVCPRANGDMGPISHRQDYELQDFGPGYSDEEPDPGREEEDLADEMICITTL

Compound | pKi [1] | EC50 iGC (Rattus norvegicus [2]) [nM] | pIC50 [3] | Nitric oxide (Rattus norvegicus [4]) [%] | pEC50 (Rattus norvegicus [5])
COC(=O)C1=C(C)N=C(C)/C(=C(/O)OC)C1c1ccccc1OCc1no[n+]([O-])c1C#N (centres undefined) | 7.68 | 22 | 7.57 | 40.8 | 8.36
COC(=O)C1=C(C)N=C(C)/C(=C(/O)OC)C1c1cccc(OCc2c(C)no[n+]2[O-])c1 (centres undefined) | 6.55 | 400 | 6.21 | <0.5 | 6.40
COC(=O)C1=C(C)N=C(C)/C(=C(/O)OC)C1c1ccccc1OCc1nonc1C(N)=O (centres undefined) | 6.40 | 910 | 6.06 |  | 6.01
COC(=O)C1=C(C)N=C(C)/C(=C(/O)OC)C1c1ccccc1OCc1no[n+]([O-])c1C(N)=O (centres undefined) | 6.17 | 940 | 5.82 | 13 | 6.26
COC(=O)C1=C(C)N=C(C)/C(=C(/O)OC)C1c1ccccc1OCc1nonc1C (centres undefined) | 7.57 | 46 | 7.23 |  | 7.39
COC(=O)C1=C(C)N=C(C)/C(=C(/O)OC)C1c1ccccc1OCc1no[n+]([O-])c1C (centres undefined) | 7.74 | 46 | 7.40 | 0.9 | 7.37
COC(=O)C1=C(C)N=C(C)/C(=C(/O)OC)C1c1cccc(OCc2nonc2C#N)c1 (centres undefined) | 6.57 | 300 | 6.23 |  | 6.51
COC(=O)C1=C(C)N=C(C)/C(=C(/O)OC)C1c1cccc(OCc2c(C#N)no[n+]2[O-])c1 (centres undefined) | 6.66 |  | 6.30 | 31.5 | 7.96
COC(=O)C1=C(C)N=C(C)/C(=C(/O)OC)C1c1cccc(OCCO[N+](=O)[O-])c1 (centres undefined) | 6.36 | 750 | 6.01 | <0.5 | 6.12
COC(=O)C1=C(C)N=C(C)/C(=C(/O)OC)C1c1ccccc1OCc1nonc1C#N (centres undefined) | 8.33 | 6.6 | 8.00 |  | 8.18
COC(=O)C1=C(C)N=C(C)/C(=C(/O)OC)C1c1cccc(OCc2nonc2C)c1 (centres undefined) | 6.49 | 620 | 6.14 |  | 6.19
COC(=O)C1=C(C)N=C(C)/C(=C(/O)OC)C1c1cccc(OCc2nonc2C(N)=O)c1 (centres undefined) | 5.64 | 3300 | 5.29 |  | 5.46
COC(=O)C1=C(C)N=C(C)/C(=C(/O)OC)C1c1cccc(OCc2no[n+]([O-])c2C#N)c1 (centres undefined) | 6.64 |  | 6.30 | 43.8 | 8.48
COC(=O)C1=C(C)N=C(C)/C(=C(/O)OC)C1c1ccccc1OCc1c(C(N)=O)no[n+]1[O-] (centres undefined) | 6.46 | 640 | 6.11 | 12.3 | 6.25
COC(=O)C1=C(C)N=C(C)/C(=C(/O)OC)C1c1cccc(OCc2no[n+]([O-])c2C(N)=O)c1 (centres undefined) | 6.04 | 1500 | 5.70 | 6 | 6.15
COC(=O)C1=C(C)N=C(C)/C(=C(/O)OC)C1c1cccc(OCc2c(C(N)=O)no[n+]2[O-])c1 (centres undefined) | 5.80 | 3700 | 5.44 | 7.6 | 5.92
COC(=O)C1=C(C)N=C(C)/C(=C(/O)OC)C1c1ccccc1OCc1c(C)no[n+]1[O-] (centres undefined) | 7.49 | 76 | 7.14 | 1.8 | 7.11
COC(=O)C1=C(C)N=C(C)/C(=C(/O)OC)C1c1cccc(OCc2no[n+]([O-])c2C)c1 (centres undefined) | 6.43 | 540 | 6.09 | <0.5 | 6.30
COC(=O)C1=C(C)N=C(C)/C(=C(/O)OC)C1c1ccccc1OCCO[N+](=O)[O-] (centres undefined) | 7.42 | 54 | 7.07 | <0.5 | 7.25
COC(=O)C1=C(C)N=C(C)/C(=C(/O)OC)C1c1ccccc1OCc1c(C#N)no[n+]1[O-] (centres undefined) | 7.52 | 50 | 7.17 | 24 | 8.03
COC(=O)C1=C(C)NC(C)=C(C(=O)OC)C1c1ccccc1[N+](=O)[O-] [NIFEDIPINE] |  | 3.4 |  |  | 8.49
